This passage reports Tm and folding enthalpy results from the array DNA melting data of Ke et al. (doi:10.1101/2024.01.08.574731).

Series [1] is described as follows: melting temperature; fluorescence melt of hairpins on a sequencing array, two-state fit, raised by 9.35 °C to match UV melts. The note with it: sodium 0.088 M. The procedure, abridged:
(§1)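 On a sequenced MiSeq flow cell, library hairpins with annealed Cy3 and quencher oligos were imaged for Cy3 fluorescence in 2.5 °C steps up to 60 °C, in 50 mM Na-HEPES pH 8.0, 25 mM NaCl. Normalisation used pre-quench Cy3 and control constructs. Bootstrapped two-state fits gave melting temperature and folding enthalpy, combined by inverse variance across four replicates and with fitted temperatures raised by 9.35 °C to match UV melts.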

The nature of series [2]: folding enthalpy; higher = less favourable; fluorescence melt of hairpins on a sequencing array, two-state fit. The note with it: sodium 0.088 M. The method, boiled down: as §1

As to GACGCAGGAAACTGCATC ((.((((....)))).)), in series [1], the Tm is 36.2 °C. Moreover, the folding enthalpy in series [2] was -13.5 kcal/mol.

Turning to GACGCCGAAAGGCAAGTC ((((((....)))..))), the Tm in series [1] was 48.9 °C. Besides, the folding enthalpy in series [2] was -19.7 kcal/mol.

As for GACGCCGAAAGGCACGTC ((((((....)))..))), the Tm in series [1] amounted to 48.5 °C. Moreover, in series [2], the folding enthalpy is -13.4 kcal/mol.

Turning to GACGCCGAAAGGCCGTC ((((((....))).))), the Tm in series [1] stood at 61.4 °C. Also, in series [2], the folding enthalpy is -18.7 kcal/mol.

For GACGCCGGAAACAGCGCC (.(((.(....).))).), the Tm in series [1] was 31.8 °C. Besides, the folding enthalpy in series [2] is -17.8 kcal/mol.

With GACGCCGGAAACAGCGTC (((((.(....).))))), the Tm in series [1] was determined as 54.8 °C. Also, the folding enthalpy in series [2] is -35.9 kcal/mol.

Regarding GACGCCGGAAACGGCGCC (.(((((....))))).), the Tm in series [1] was 56.9 °C. Also, the folding enthalpy in series [2] is -10.5 kcal/mol.

For the sequence GACGCTGGAAACAGCGCC (.(((((....))))).), the Tm in series [1] is 53 °C. In series [2], the folding enthalpy was -12.4 kcal/mol.

Take GACGCTGGAAACGGTGTC (((.(.(....).).))): the Tm in series [1] was determined as 42.1 °C. Moreover, in series [2], the folding enthalpy was -28.9 kcal/mol.

GACGGAGCGAAAGCTGTC (((..(((....)))))): in series [1], the Tm was 41.8 °C. Moreover, the folding enthalpy in series [2] was -18.9 kcal/mol.

Turning to GACGGCGAAAGCCAGTC ((((((....))).))), the Tm in series [1] was found to be 60.2 °C. Moreover, in series [2], the folding enthalpy is -22.7 kcal/mol.

As for GACGGCGAAAGCCCTGTC ((((((....)))..))), the Tm in series [1] worked out at 38.6 °C. In addition, the folding enthalpy in series [2] was -13.6 kcal/mol.

For GACGGCGAAAGCCGGGTC ((((((....)))..))), the Tm in series [1] came out at 68.2 °C. Moreover, the folding enthalpy in series [2] was -11.3 kcal/mol.

Regarding GACGGCGAAAGCCGGTC ((((((....))).))), the Tm in series [1] was 64 °C. Moreover, the folding enthalpy in series [2] is -11.6 kcal/mol.

GACGGCGAAAGCCTAGTC ((((((....)))..))): the Tm in series [1] was 47.4 °C. Moreover, the folding enthalpy in series [2] was -16.7 kcal/mol.

As to GACGGCGAAAGCCTCGTC ((((((....)))..))), the Tm in series [1] was found to be 56.4 °C. Moreover, the folding enthalpy in series [2] is -13.1 kcal/mol.

Turning to GACGGCGGAAACGCTGTC (((.(((....))).))), in series [1], the Tm was 64.7 °C. In series [2], the folding enthalpy was -37.5 kcal/mol.

In the case of GACGGGCGAAAGCCGGTC (((.(((....))).))), the Tm in series [1] was 65.5 °C. Moreover, the folding enthalpy in series [2] was -25.9 kcal/mol.

Take GACGGGGAAACCCGTC ((((((....)))))): the Tm in series [1] came out at 68 °C. The folding enthalpy in series [2] was -37.9 kcal/mol.

As for GACGGGGGAAACCCCGCC (.(((((....))))).), the Tm in series [1] turned out to be 50.5 °C. Also, in series [2], the folding enthalpy is -12.5 kcal/mol.

With GACGGGGGAAACCCTGTC (((.(((....))).))), in series [1], the Tm came out at 54.4 °C. Besides, the folding enthalpy in series [2] is -37.1 kcal/mol.

With GACGGTGGAAACACCATC ((.((((....)))).)), the Tm in series [1] came to 36.5 °C. Also, the folding enthalpy in series [2] was -16.2 kcal/mol.

As for GACGGTGGAAACACTGTC (((.(((....))).))), in series [1], the Tm was 52.1 °C. For the same sequence, in series [2], the folding enthalpy is -45.8 kcal/mol.

In the case of GACGTACGAAAGTAAGTC (((.(((....))).))), the Tm in series [1] was found to be 50.6 °C. In series [2], the folding enthalpy is -29.2 kcal/mol.

Take GACGTCACGAAAGTGGTC (((..(((....)))))): in series [1], the Tm came out at 35.6 °C. The folding enthalpy in series [2] is -15 kcal/mol.

For GACGTGCCGAAAGGCGTC (((..(((....)))))), in series [1], the Tm is 46.8 °C. Besides, in series [2], the folding enthalpy was -13.3 kcal/mol.

In the case of GACGTGCGAAAGCAAGTC (((.(((....))).))), the Tm in series [1] was 60.5 °C. For the same sequence, in series [2], the folding enthalpy is -31.5 kcal/mol.

For GACGTGGGAAACCACGTC (((((((....))))))), in series [1], the Tm turned out to be 68.8 °C. Moreover, the folding enthalpy in series [2] is -37.1 kcal/mol.

On to GACGTGGGAAACTACGTC (((((.(....).))))), for which the Tm in series [1] was 52.5 °C. The folding enthalpy in series [2] was -38.4 kcal/mol.

On to GACGTTGGAAACAATGTC (((.(((....))).))), for which, in series [1], the Tm was determined as 48.4 °C. In addition, the folding enthalpy in series [2] was -37.3 kcal/mol.

For GACTAAGGAAACTTAGCC (.(((((....))))).), in series [1], the Tm turned out to be 31.3 °C. Besides, the folding enthalpy in series [2] was -20.4 kcal/mol.

With GACTACCCGAAAGGGGTC (((..(((....)))))), in series [1], the Tm is 38.3 °C. The folding enthalpy in series [2] is -11.3 kcal/mol.

Regarding GACTACGAAAGTATAGTC ((((((....)))..))), the Tm in series [1] was 36.8 °C. For the same sequence, the folding enthalpy in series [2] is -23.3 kcal/mol.

Consider GACTACGAAAGTATGGTC ((((((....)))..))), for which the Tm in series [1] is 34.4 °C. Also, the folding enthalpy in series [2] is -19.5 kcal/mol.

For the sequence GACTACGAAAGTATTGTC ((((((....)))..))), the Tm in series [1] is 29.6 °C. In series [2], the folding enthalpy was -15.2 kcal/mol.

Regarding GACTACGGAAACGTAGTC (((((((....))))))), the Tm in series [1] is 61.4 °C. Besides, the folding enthalpy in series [2] was -37.8 kcal/mol.
